The source made the active and inactive calls. The calls are words filed in the database; no cut-off is given here.
Columns and labels:
[1] = system: Splenocyte; assay: Immunomodulatory activity in BALB/c mouse infected with Leishmania donovani amastigotes assessed as increase in IFN-gamma level in splenocytes supernatants at 25 mg/kg, po for 5 days; type: functional, organism-based; settings: time 5.0 day
[2] = system: Leishmania donovani; assay: Antileishmanial activity against log phase of Leishmania donovani MHOM/IN/80/Dd8 promastigotes assessed as reduction in cell viability at 25 uM incubated for 72 hrs by MTT assay; type: functional
Procedure, shortened: (§1)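 Log-phase luciferase-transfected L. donovani Dd8 promastigotes (M199 + 10% FBS, 24 °C) treated with compounds at 25 and 50 µM in DMSO, with 0.1% DMSO vehicle control. After 72 h, MTT added 4 h. Formazan dissolved in DMSO, read at 570 nm. Percent inhibition reported as mean ± SD of at least three independent experiments in replicate.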

[3] = system: Splenocyte; assay: Immunomodulatory activity in BALB/c mouse infected with Leishmania donovani amastigotes assessed as increase in IL-12 level in splenocytes supernatants at 25 mg/kg, po for 5 days; type: functional, organism-based; settings: time 5.0 day
[4] = system: Leishmania donovani; assay: Antileishmanial activity against amastigote stage of Leishmania donovani MHOM/IN/80/Dd8 harboring luciferase gene infected in mouse J774 cells assessed as parasite growth inhibition at 25 uM incubated for 72 hrs by Steady-Glo reagent based luciferase assay; type: functional; settings: for inhibition at 25 µM: MHOM/IN/80/Dd8, J774
Procedure, shortened: (§2)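 J774 murine macrophages, 4 × 10⁴ cells/well in RPMI with 10% FBS for 24 h, are infected for 24 h at 37 °C, 5% CO₂ with stationary-phase luciferase-transfected L. donovani Dd8 promastigotes at a 1:8 macrophage:parasite ratio. Compounds are dissolved in DMSO. Luminescence is read after Steady-Glo is added in PBS. IC₅₀ is taken from a four-parameter Hill nonlinear regression. Miltefosine is the reference.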

[5] = system: Splenocyte; assay: Immunomodulatory activity in BALB/c mouse infected with Leishmania donovani amastigotes assessed as decrease in TGF-beta level in splenocytes supernatants at 25 mg/kg, po for 5 days; type: functional, organism-based; settings: time 5.0 day
[6] = system: Leishmania donovani; assay: Antileishmanial activity against Leishmania donovani MHOM/IN/80/Dd8 infected in BALB/c mouse assessed as reduction in organ intracellular amastigote burden at 25 mg/kg, po for 5 days and measured at 1 week post-treatment by Giemsa staining based assay relative to control; type: functional; settings: MHOM/IN/80/Dd8, po, 288 h, time 12 day
Procedure, shortened: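 Female BALB/c mice (20–25 g), 5/group, infected iv with 2 × 10^7 stationary-phase L. donovani promastigotes. Reference drug given orally at 25 mg/kg daily for 5 consecutive days. Sacrificed day 7 post-treatment. Liver and spleen impression smears fixed in methanol, stained with 30% Giemsa for 2 h. Amastigotes/1000 nucleated cells counted and expressed as LDU.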

[7] = system: Leishmania donovani; assay: Antileishmanial activity against log phase of Leishmania donovani MHOM/IN/80/Dd8 promastigotes assessed as reduction in cell viability at 50 uM incubated for 72 hrs by MTT assay; type: functional; procedure, shortened: as §1
[8] = system: Leishmania donovani; assay: Antileishmanial activity against amastigote stage of Leishmania donovani MHOM/IN/80/Dd8 harboring luciferase gene infected in mouse J774 cells assessed as parasite growth inhibition incubated for 72 hrs by Steady-Glo reagent based luciferase assay; type: functional, organism-based; settings: MHOM/IN/80/Dd8, J774, 72 h; procedure, shortened: as §2
[9] = system: Splenocyte; assay: Immunomodulatory activity in BALB/c mouse infected with Leishmania donovani amastigotes assessed as decrease in IL-10 level in splenocytes supernatants at 25 mg/kg, po for 5 days; type: functional, organism-based; settings: time 5.0 day
[10] = system: Leishmania donovani; assay: Antileishmanial activity against amastigote stage of Leishmania donovani MHOM/IN/80/Dd8 harboring luciferase gene infected in mouse J774 cells assessed as parasite growth inhibition at 50 uM incubated for 72 hrs by Steady-Glo reagent based luciferase assay; type: functional; settings: for inhibition at 50 µM: MHOM/IN/80/Dd8, J774; procedure, shortened: as §2
[11] = system: Leishmania; assay: Antileishmanial activity against Leishmania; type: functional, organism-based
Procedure, shortened: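 Antiamastigote assay: J774 murine macrophages in RPMI + 10% FBS, infected 24 h at 37 °C, 5% CO2 with stationary-phase luciferase-transfected L. donovani Dd8 promastigotes (1:8 macrophage:parasite). Infectivity confirmed by Giemsa staining on parallel slides. Compounds then added and incubated 72 h. Read-out by luciferase luminescence. IC50 from four-parameter Hill nonlinear regression of the dose-response.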

[12] = system: Leishmania donovani; assay: Induction of mitochondrial membrane potential dysfunction in Leishmania donovani MHOM/IN/80/Dd8 promastigotes assessed as cells with mitochondrial depolarization at 50 uM incubated for 72 hrs by JC1 staining based flow cytometry (reference value: 3.63%); type: functional

For `CCCCCCCCCCCCCCCCOP(=O)([O-])OCC[N+](C)(C)C` [MILTEFOSINE], the Activity [1] was “Active”, the inhibition at 25 µM [2] was 99.4% and the Activity [3] was “Active”. For the same compound, the inhibition at 25 µM [4] was 91.2%, the Activity [5] was “Active” and the inhibition in vivo at 25 mg/kg [6] was over 97%. The inhibition at 50 µM [7] was 99.7%, the IC50 [8] was 12.8 µM and the Activity [9] was “Active”. The inhibition at 50 µM [10] was 95.3%.
Compound `COc1ccc(-c2cc(N3CCN(c4ccccc4O)CC3)c(C#N)c(=O)o2)cc1` has an inhibition at 25 µM [2] of 78.3%, an inhibition at 25 µM [4] of 51.8% and an inhibition at 50 µM [7] of 86.3%. The IC50 [8] was 13 µM and the inhibition at 50 µM [10] was 84.4%.
For `N#Cc1c2c(c3c(c1N1CCN(c4ccccc4O)CC1)Cc1ccccc1-3)CSC2`, the inhibition [2] was “inactive”, the inhibition at 25 µM [4] was 45.5% and the inhibition [7] was “inactive”. The inhibition at 50 µM [10] was 57.3%.
`CCn1nc2cc(N/C(C)=C3/C(=O)C=C(C)OC3=O)ccc2c1Cl` gave an IC50 [11] of 2.48 µM.
With `N#CC(C#N)=NNc1cccc(Cl)c1` [CARBONYL CYANIDE M-CHLOROPHENYLHYDRAZONE] the Activity [12] was 95.6%.
`N#Cc1c(N2CCN(c3ccccc3O)CC2)c2c(oc1=O)-c1ccccc1C2` gave an inhibition at 25 µM [2] of 14.2%, an inhibition at 25 µM [4] of 37.8% and an inhibition at 50 µM [7] of 82.2%. The inhibition at 50 µM [10] was 60%.
Compound `Cc1ccc(-c2cc(N3CCN(c4ccccc4O)CC3)c(C#N)c(=O)o2)cc1` has an inhibition at 25 µM [2] of 54.7%, an inhibition at 25 µM [4] of 77.3% and an inhibition at 50 µM [7] of 72.8%. The IC50 [8] was 13 µM and the inhibition at 50 µM [10] was 83.2%.
In the case of `N#Cc1c(N2CCN(c3ccccc3O)CC2)cc(-c2ccc(Cl)cc2)oc1=O`, the inhibition [2] is reported as “inactive”, the inhibition [4] is reported as “inactive” and the inhibition at 50 µM [7] is reported as 25%. For the same compound, the inhibition [10] was “inactive”.
For `N#Cc1c(N2CCN(c3cccc(Cl)c3)CC2)cc(-c2ccccc2)oc1=O`, the inhibition at 25 µM [2] was 44%, the inhibition at 25 µM [4] was 47.4% and the inhibition at 50 µM [7] was 57.3%. For the same compound, the inhibition at 50 µM [10] was 72.1%.
In the case of `N#Cc1c(N2CCN(c3ccccc3O)CC2)cc(-c2ccc(Br)cc2)c2c1CCSC2`, the inhibition [2] is reported as “inactive”, the inhibition at 25 µM [4] is reported as 71% and the inhibition at 50 µM [7] is reported as 33.3%. For the same compound, the inhibition at 50 µM [10] was 83.3%.
Compound `N#Cc1c(N2CCN(c3ccccc3O)CC2)cc(-c2cccc3ccccc23)oc1=O` has an inhibition at 25 µM [2] of 77.3%, an inhibition at 25 µM [4] of 71.4% and an inhibition at 50 µM [7] of 78.6%. It also gave an IC50 [8] of 13 µM and an inhibition at 50 µM [10] of 80.8%.
With `COc1ccccc1N1CCN(c2cc(-c3cccs3)oc(=O)c2C#N)CC1` the inhibition at 25 µM [2] was 48.1%, the inhibition at 25 µM [4] was 52.2% and the inhibition at 50 µM [7] was 62.2%. The inhibition at 50 µM [10] was 71.2%.
